Measured values taken from ChEMBL document CHEMBL1140226, “Development of novel G-protein-coupled receptor 54 agonists with resistance to degradation by matrix metalloproteinase” (J Med Chem, 2008).

Legend:
[1] = Stability in mouse serum assessed as half life; type: ADME, cell-free
In short: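 Peptides were incubated in murine serum and the half-life was determined.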

KiSS-1 receptor [2] = target: T1, KiSS-1 receptor (Homo sapiens, UniProt Q969F8); test: Displacement of [125I]kisspeptin-15 from human GPR54 expressed in CHO cell membrane; type: cell membranes
KiSS-1 receptor [3] = target: T1, KiSS-1 receptor; test: Agonist activity at human GPR54 expressed in CHO cells assessed as effect on kisspeptin-10-induced response by FLIPR assay; type: functional, cell-based
[4] = target: 72 kDa type IV collagenase (Homo sapiens) (UniProt P08253); test: Inhibition of MMP2 at 10 uM by fluorimetric assay; set-up: scale not given: the % may be the effect or the level left
[5] = target: Matrix metalloproteinase-9 (Homo sapiens) (UniProt P14780); test: Inhibition of MMP9 at 10 uM by fluorimetric assay; set-up: scale not given: the % may be the effect or the level left
Serum = test: Stability in mouse serum within 1 hr; type: ADME, cell-free
KiSS-1 receptor [6] = target: T1, KiSS-1 receptor; test: Ratio of IC50 of compound to IC50 of kisspeptin-10 for human GPR54

T1 sequence (Q969F8 whole entry): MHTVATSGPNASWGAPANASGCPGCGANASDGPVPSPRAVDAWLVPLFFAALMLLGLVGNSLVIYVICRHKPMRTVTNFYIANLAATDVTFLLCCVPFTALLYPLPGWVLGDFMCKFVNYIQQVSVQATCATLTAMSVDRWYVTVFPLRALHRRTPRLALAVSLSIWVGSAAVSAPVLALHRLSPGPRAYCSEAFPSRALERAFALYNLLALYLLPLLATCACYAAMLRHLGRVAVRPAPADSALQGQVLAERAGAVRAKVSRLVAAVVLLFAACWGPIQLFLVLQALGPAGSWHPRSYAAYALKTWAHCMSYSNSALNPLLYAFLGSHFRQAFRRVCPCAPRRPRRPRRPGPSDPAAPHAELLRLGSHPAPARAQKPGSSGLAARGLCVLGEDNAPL
72 kDa type IV collagenase (Homo sapiens), sequence (P08253 110-660 limits assumed): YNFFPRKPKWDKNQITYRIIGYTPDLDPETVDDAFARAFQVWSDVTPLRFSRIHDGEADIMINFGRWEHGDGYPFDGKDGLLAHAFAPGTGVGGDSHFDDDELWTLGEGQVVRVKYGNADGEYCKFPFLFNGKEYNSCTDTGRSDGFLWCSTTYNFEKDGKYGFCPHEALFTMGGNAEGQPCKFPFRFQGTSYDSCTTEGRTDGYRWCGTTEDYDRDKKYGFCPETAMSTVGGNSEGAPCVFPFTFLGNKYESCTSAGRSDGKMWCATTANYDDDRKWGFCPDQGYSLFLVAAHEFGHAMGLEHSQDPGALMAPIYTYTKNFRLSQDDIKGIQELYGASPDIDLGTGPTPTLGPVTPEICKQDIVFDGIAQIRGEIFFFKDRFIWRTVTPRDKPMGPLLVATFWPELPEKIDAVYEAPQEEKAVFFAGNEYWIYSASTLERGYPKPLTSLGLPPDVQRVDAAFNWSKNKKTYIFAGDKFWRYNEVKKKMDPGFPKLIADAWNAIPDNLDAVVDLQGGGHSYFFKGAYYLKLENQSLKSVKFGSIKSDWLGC
Matrix metalloproteinase-9 (Homo sapiens), sequence (P14780 whole entry): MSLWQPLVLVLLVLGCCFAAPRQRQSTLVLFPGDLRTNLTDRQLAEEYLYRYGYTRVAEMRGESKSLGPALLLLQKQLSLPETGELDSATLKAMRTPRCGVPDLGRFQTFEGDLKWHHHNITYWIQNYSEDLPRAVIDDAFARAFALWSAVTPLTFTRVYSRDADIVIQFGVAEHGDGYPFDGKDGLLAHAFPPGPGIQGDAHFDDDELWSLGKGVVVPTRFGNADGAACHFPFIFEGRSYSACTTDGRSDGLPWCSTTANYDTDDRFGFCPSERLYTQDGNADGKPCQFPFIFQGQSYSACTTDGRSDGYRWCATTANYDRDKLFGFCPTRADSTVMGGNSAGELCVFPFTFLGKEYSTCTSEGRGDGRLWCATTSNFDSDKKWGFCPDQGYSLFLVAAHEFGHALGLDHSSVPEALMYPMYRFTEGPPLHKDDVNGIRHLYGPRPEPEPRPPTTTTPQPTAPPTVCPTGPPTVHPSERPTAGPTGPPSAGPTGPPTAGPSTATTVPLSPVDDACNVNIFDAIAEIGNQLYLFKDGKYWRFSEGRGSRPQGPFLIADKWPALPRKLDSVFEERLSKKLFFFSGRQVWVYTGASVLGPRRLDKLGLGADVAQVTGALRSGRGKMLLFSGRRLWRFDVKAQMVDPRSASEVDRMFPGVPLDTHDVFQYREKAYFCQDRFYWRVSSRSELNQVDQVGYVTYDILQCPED

SMILES: CC(C)C/C(=C\[C@H](O)CNC(=O)[C@H](Cc1ccccc1)NC(=O)c1ccc(F)cc1)C(=O)N[C@@H](CCCN=C(N)N)C(=O)N[C@@H](Cc1c[nH]c2ccccc12)C(N)=O
- half-life [1]: 1100 min

SMILES: CC(C)C[C@H](NC(=O)CNC(=O)[C@H](Cc1ccccc1)NC(=O)c1ccc(F)cc1)C(=O)N[C@@H](CCCN=C(N)N)C(=O)N[C@@H](Cc1c[nH]c2ccccc12)C(N)=O
- IC50 (KiSS-1 receptor [2]): 0.71 nM
- EC50 (KiSS-1 receptor [3]): 0.45 nM
- half-life [1]: 6.6 min

SMILES: CC(C)C[C@H](C[C@H](O)CNC(=O)[C@H](Cc1ccccc1)NC(=O)c1ccc(F)cc1)C(=O)N[C@@H](CCCNC(=N)N)C(=O)N[C@@H](Cc1c[nH]c2ccccc12)C(N)=O
- Activity [4]: 98.7%
- Activity [5]: 103%

SMILES: CC(C)C[C@@H](C[C@@H](O)CNC(=O)[C@H](Cc1ccccc1)NC(=O)c1ccc(F)cc1)C(=O)N[C@@H](CCCNC(=N)N)C(=O)N[C@@H](Cc1c[nH]c2ccccc12)C(N)=O
- Activity [4]: 96.5%
- Activity [5]: 108%

SMILES: CC(C)C[C@H](CCCNC(=O)[C@H](Cc1ccccc1)NC(=O)c1ccc(F)cc1)C(=O)N[C@@H](CCCNC(=N)N)C(=O)N[C@@H](Cc1c[nH]c2ccccc12)C(N)=O
- half-life [1]: 45 min
- Activity [4]: 97.1%
- Activity [5]: 102%

SMILES: CC(C)C[C@H](C[C@@H](O)CNC(=O)[C@H](Cc1ccccc1)NC(=O)c1ccc(F)cc1)C(=O)N[C@@H](CCCNC(=N)N)C(=O)N[C@@H](Cc1c[nH]c2ccccc12)C(N)=O
- half-life [1]: 54 min
- Activity [4]: 96.2%
- Activity [5]: 109%

SMILES: CC(C)C[C@@H](C[C@@H](O)CNC(=O)[C@H](Cc1ccccc1)NC(=O)c1ccc(F)cc1)C(=O)N[C@@H](CCCN=C(N)N)C(=O)N[C@@H](Cc1c[nH]c2ccccc12)C(N)=O
- IC50 (KiSS-1 receptor [2]): 380 nM
- half-life [1]: 470 min

SMILES: CC(C)C[C@@H](C[C@H](O)CNC(=O)[C@H](Cc1ccccc1)NC(=O)c1ccc(F)cc1)C(=O)N[C@@H](CCCNC(=N)N)C(=O)N[C@@H](Cc1c[nH]c2ccccc12)C(N)=O
- half-life [1]: 120 min
- Activity [4]: 99.3%
- Activity [5]: 100%

SMILES: CC(C)C[C@H](/C=C/CNC(=O)[C@H](Cc1ccccc1)NC(=O)c1ccc(F)cc1)C(=O)N[C@@H](CCCN=C(N)N)C(=O)N[C@@H](Cc1c[nH]c2ccccc12)C(N)=O
- EC50 (KiSS-1 receptor [3]): 0.3 nM
- half-life [1]: 38 min

SMILES: CC(C)C/C(=C\CCNC(=O)[C@H](Cc1ccccc1)NC(=O)c1ccc(F)cc1)C(=O)N[C@@H](CCCNC(=N)N)C(=O)N[C@@H](Cc1c[nH]c2ccccc12)C(N)=O
- half-life [1]: 52 min
- Activity [4]: 94.5%
- Activity [5]: 98.9%

SMILES: CC(C)C[C@H](NC(=O)CNC(=O)[C@H](Cc1ccccc1)NC(=O)[C@H](CO)NC(=O)[C@H](CC(N)=O)NC(=O)[C@H](Cc1c[nH]c2ccccc12)NC(=O)[C@H](CC(N)=O)NC(=O)[C@@H](N)Cc1ccc(O)cc1)C(=O)N[C@@H](CCCNC(=N)N)C(=O)N[C@@H](Cc1ccccc1)C(N)=O [KISSPEPTIN-10]
- IC50 (KiSS-1 receptor [2]): 0.07 nM
- Stability (Serum): Unstable

SMILES: CC(C)C[C@H](C[C@H](O)CNC(=O)[C@H](Cc1ccccc1)NC(=O)c1ccc(F)cc1)C(=O)N[C@@H](CCCN=C(N)N)C(=O)N[C@@H](Cc1c[nH]c2ccccc12)C(N)=O
- IC50 (KiSS-1 receptor [2]): 0.24 nM
- half-life [1]: 35 min

SMILES: CC(C)C/C(=C\[C@@H](O)CNC(=O)[C@H](Cc1ccccc1)NC(=O)c1ccc(F)cc1)C(=O)N[C@@H](CCCNC(=N)N)C(=O)N[C@@H](Cc1c[nH]c2ccccc12)C(N)=O
- half-life [1]: 60 min
- Activity [4]: 99.1%
- Activity [5]: 104%

SMILES: CC(C)C/C(=C\[C@H](O)CNC(=O)[C@H](Cc1ccccc1)NC(=O)c1ccc(F)cc1)C(=O)N[C@@H](CCCNC(=N)N)C(=O)N[C@@H](Cc1c[nH]c2ccccc12)C(N)=O
- Activity [4]: 96.9%
- Activity [5]: 103%

SMILES: CC(C)C[C@H](/C=C/CNC(=O)[C@H](Cc1ccccc1)NC(=O)c1ccc(F)cc1)C(=O)N[C@@H](CCCNC(=N)N)C(=O)N[C@@H](Cc1c[nH]c2ccccc12)C(N)=O
- Activity [4]: 101%
- Activity [5]: 101%

SMILES: CC(C)C[C@@H](NC(=O)CNC(=O)[C@H](Cc1ccccc1)NC(=O)c1ccc(F)cc1)C(=O)N[C@@H](CCCNC(=N)N)C(=O)N[C@@H](Cc1c[nH]c2ccccc12)C(N)=O
- IC50 (KiSS-1 receptor [2]): 240 nM
- Ratio IC50 (KiSS-1 receptor [6]): 240

SMILES: CC(C)C[C@H](NC(=O)CNC(=O)[C@H](Cc1ccccc1)NC(=O)c1ccc(F)cc1)C(=O)N[C@@H](CCCNC(=N)N)C(=O)N[C@@H](Cc1c[nH]c2ccccc12)C(N)=O
- Ratio IC50 (KiSS-1 receptor [6]): 7.3
